Assay results reported in ChEMBL document CHEMBL1157153, “Novel cyclohexene derivatives as anti-sepsis agents: synthetic studies and inhibition of NO and cytokine production” (Bioorg Med Chem, 2008).

How the values were obtained:
RAW264.7 [1] = assay: Suppression of LPS-induced NO production in mouse RAW264.7 cells by fluorometric assay; format: functional, cell-based
Outline: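 RAW264.7 cells were seeded at 1 × 10⁵ cells/well and incubated overnight. Supernatant was removed and cells were stimulated with 10 ng/mL LPS plus graded compound concentrations for 20 h at 37 °C, 5% CO₂. The medium was phenol red-free RPMI1640 with 1% heat-inactivated FBS. Compounds came from 10 mM DMF stocks diluted in medium. Supernatant nitrite was read with DAN, then NaOH, as fluorescence at ex 355/em 460 nm.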

Mus musculus [2] = assay: Suppression of LPS-induced serum NO production in mouse endotoxin shock model at 1 mg/kg, iv administered 1 hr before LPS challenge by fluorometric assay
Mus musculus [3] = assay: Suppression of LPS-induced serum NO production in mouse endotoxin shock model at 10 mg/kg, iv administered 1 hr before LPS challenge by fluorometric assay
RAW264.7 [4] = assay: Suppression of LPS-induced IL6 production in mouse RAW264.7 cells; format: functional, cell-based
Outline: (§1)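 IC50 is the concentration cutting TNF-α or IL-6 production to 50% of control. Values are means ± SD from three or four experiments.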

RAW264.7 [5] = assay: Suppression of LPS-induced TNFalpha production in mouse RAW264.7 cells; format: functional, cell-based; outline: as §1
Mus musculus [6] = assay: Suppression of LPS-induced serum NO production in mouse endotoxin shock model at 3 mg/kg, iv administered 1 hr before LPS challenge by fluorometric assay
Mus musculus [7] = assay: Protective effect against lethal septic shock in mouse endotoxin shock model assessed as survival at 10 mg/kg, iv; format: functional, organism-based; parameters: dose 10 mg/kg
Outline: (§2)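 Mice got a lethal LPS dose of 7 mg/kg ip. Compound was given iv 1 h before LPS, in 10% (w/v) glucuronylglucosyl-β-cyclodextrin sodium salt. Survival was recorded over 7 days after LPS, with 7–10 mice per group.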

Mus musculus [8] = assay: Protective effect against lethal septic shock in iv dosed mouse endotoxin shock model; format: functional
Outline: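 Mice challenged with a lethal dose of LPS (7 mg/kg ip). Compounds were dissolved in 10% (w/v) glucuronylglucosyl-beta-cyclodextrin sodium salt and given intravenously at 1, 3 and 10 mg/kg, 1 h before LPS. Vehicle-dosed mice served as controls. Survival was recorded for 7 days after challenge and reported as survivors/total. ED50 is given in mg/kg.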

Mus musculus [9] = assay: Protective effect against lethal septic shock in mouse endotoxin shock model assessed as survival at 1 mg/kg, iv; format: functional, organism-based; parameters: dose 1 mg/kg; outline: as §2

IC50 (RAW264.7 [1]; Mus musculus, RAW264.7) [nM] | SMILES | also measured
104 | CCOC(=O)C1=CCCCC1S(=O)(=O)Cc1ccc(Cl)cc1F (stereo not given) | 
> 10000 | O=S(=O)(Cc1ccc(F)cc1Cl)C1CCCC=C1CO (stereo not given) | 
103 | CCCCOC(=O)C1=CCCCC1S(=O)(=O)Cc1ccc(F)cc1Cl (stereo not given) | 
12 | CCOC(=O)C1=CCCCC1S(=O)(=O)Cc1cccc(Cl)c1F (stereo not given) | 
14 | CCOC(=O)C1=CCCCC1S(=O)(=O)Cc1ccc(F)cc1F (stereo not given) | 
99 | COC(=O)C1=CCCCC1S(=O)(=O)Cc1ccc(F)cc1Cl (stereo not given) | 
14 | CCCOC(=O)C1=CCCCC1S(=O)(=O)Cc1ccc(F)cc1Cl (stereo not given) | 
> 10000 | CC(=O)OCC1=CCCCC1S(=O)(=O)Cc1ccc(F)cc1Cl (stereo not given) | 
100 | CC(C)OC(=O)C1=CCCCC1S(=O)(=O)Cc1ccc(F)cc1Cl (stereo not given) | 
> 10000 | CCC(O)C1=CCCCC1S(=O)(=O)Cc1ccc(F)cc1Cl (stereo not given) | 
64 | CCC(=O)C1=CCCCC1S(=O)(=O)Cc1ccc(F)cc1Cl (stereo not given) | 
60 | CCOC(=O)C1=CCCCC1S(=O)(=O)Cc1ccc(Cl)cc1Cl (stereo not given) | 
11 | CCCC(=O)C1=CCCCC1S(=O)(=O)Cc1ccc(F)cc1Cl (stereo not given) | 

Continued, molecule first:

SMILES | IC50 (RAW264.7 [1]; Mus musculus, RAW264.7) [nM] | also measured
CCOC(=O)C1=CCCCC1S(=O)(=O)C(CF)c1ccc(F)cc1Cl (stereo in doubt; 26a) |  | IC50 (RAW264.7 [1]; raw264.7): 435 nM
CCOC(=O)C1=CCCCC1S(=O)(=O)Cc1cc2ccccc2o1 (stereo not given) | 134 | 
CCOC(=O)C1=CCCCC1S(=O)(=O)Cc1coc2ccccc12 (stereo not given) | 106 | 
CCOC(=O)C1=CCCCC1S(=O)(=O)C(CF)c1ccc(F)cc1Cl (stereo in doubt; 26b) | 729 | 
CCOC(=O)C1=CCCCC1S(=O)(=O)Cc1ccsc1 (stereo not given) | 105 | 
CCOC(=O)C1=CCCCC1S(=O)(=O)Cc1cc(Cl)ccc1F (stereo not given) | 23 | 
CCOC(=O)C1=CCCCC1NS(=O)(=O)c1ccc(F)cc1Cl (stereo not given) | > 10000 | 
CCOC(=O)C1=CCCCC1S(=O)(=O)Cc1ccc(F)cc1Cl (stereo in doubt; (-)-10a) |  | IC50 (RAW264.7 [1]; raw264.7): 10000 nM
CCOC(=O)C1=CCCCC1S(=O)(=O)Cc1cccc(Cl)c1 (stereo not given) | 14 | 
CCOC(=O)C1=CCCCC1S(=O)(=O)Cc1cc2ccccc2s1 (stereo not given) | 101 | 
CCOC(=O)C1=CCCCC1S(=O)(=O)Cc1c[nH]c2ccccc12 (stereo not given) | 1010 | 
CCOC(=O)C1=CCCCC1S(=O)(=O)Cc1cccc(Cl)c1Cl (stereo not given) | 65 | 
CCOC(=O)C1=CCCCC1S(=O)(=O)C(C)c1ccc(F)cc1Cl (stereo in doubt; 22b) |  | IC50 (RAW264.7 [1]; raw264.7): 102 nM
CCOC(=O)C1=CCCCC1SCc1ccc(F)cc1Cl (stereo not given) | 5640 | 
CCOC(=O)C1=CCCC[C@H]1S(=O)(=O)Cc1ccc(F)cc1Cl |  | inhibition in vivo at 1 mg/kg (Mus musculus [2]): 27%; inhibition in vivo at 10 mg/kg (Mus musculus [3]): 76%; IC50 (RAW264.7 [4]): 1.5 nM; IC50 (RAW264.7 [5]): 8.3 nM; inhibition in vivo at 3 mg/kg (Mus musculus [6]): 54%; Activity (Mus musculus [7]): Non-toxic; ED50 (Mus musculus [8]): 1.85 mg/kg
CCOC(=O)C1=CCCCC1S(=O)(=O)Nc1ccc(F)cc1Cl (stereo not given) | 4.5 | 
CCOC(=O)C1=CCCCC1S(=O)(=O)Cc1ccccc1F (stereo not given) | 97 | 
CCOC(=O)C1=CCCCC1S(=O)(=O)C(C)c1ccc(F)cc1Cl (stereo in doubt; 22a) |  | IC50 (RAW264.7 [4]): 5.8 nM; IC50 (RAW264.7 [5]): 42 nM; IC50 (RAW264.7 [1]; raw264.7): 14 nM

SMILES | IC50 (RAW264.7 [1]; Mus musculus, RAW264.7) [nM] | also measured
CCOC(=O)C1=CCCCC1S(=O)(=O)C(C)c1ccc(F)cc1Cl (single isomer, unassigned; (+)) |  | IC50 (RAW264.7 [1]; raw264.7): 4 nM
CCOC(=O)C1=CCCCC1S(=O)(=O)Cc1ccc(F)cc1Cl (stereo in doubt; 10a) |  | IC50 (RAW264.7 [4]): 4.8 nM; IC50 (RAW264.7 [5]): 21 nM; IC50 (RAW264.7 [1]; raw264.7): 10 nM
CCOC(=O)C1=CCCCC1S(=O)(=O)Cc1ccccc1Cl (single isomer, unassigned; (+)) |  | IC50 (RAW264.7 [1]; raw264.7): 11 nM
CCOC(=O)C1=CCCCC1S(=O)(=O)C(C)c1ccccc1 (stereo in doubt; 19a) |  | IC50 (RAW264.7 [1]; raw264.7): 100 nM
CCOC(=O)C1=CCCC[C@H]1S(=O)(=O)[C@@H](C)c1ccc(F)cc1Cl |  | inhibition in vivo at 1 mg/kg (Mus musculus [2]): -10.1%; inhibition in vivo at 10 mg/kg (Mus musculus [3]): 78%; IC50 (RAW264.7 [4]): 1.8 nM; IC50 (RAW264.7 [5]): 20 nM; inhibition in vivo at 3 mg/kg (Mus musculus [6]): 55.7%; Activity (Mus musculus [9]): Toxic; Activity (Mus musculus [7]): Non-toxic; ED50 (Mus musculus [8]): 5.6 mg/kg
CCOC(=O)C1=CCCCC1S(=O)(=O)Cc1cccc(F)c1F (stereo not given) | 100 | 
CCOC(=O)C1=CCCCC1S(=O)(=O)Cc1ccncc1 (stereo not given) | 1410 | 
CCOC(=O)C1=CCCCC1S(=O)(=O)Cc1ccccc1Cl (single isomer, unassigned; (-)) |  | IC50 (RAW264.7 [1]; raw264.7): 1200 nM
CCOC(=O)C1=CCCCC1S(=O)(=O)Oc1ccc(F)cc1Cl (stereo not given) | 904 | 
CCOC(=O)C1=CCCCC1S(=O)(=O)Cc1ccc(Cl)cc1 (stereo not given) | 101 | 
CCOC(=O)C1=CCCCC1S(=O)(=O)C(C)c1ccc(F)cc1Cl (single isomer, unassigned; (-)) |  | IC50 (RAW264.7 [1]; raw264.7): 1300 nM
CCOC(=O)C1=CCCCC1S(=O)(=O)Cc1ccc(F)cc1Cl (single isomer, unassigned; (+)) |  | IC50 (RAW264.7 [1]; raw264.7): 5.7 nM
CCOC(=O)C1=CCCCC1S(=O)(=O)Cc1ccc(F)c(Cl)c1 (stereo not given) | 13 | 
CCOC(=O)C1=CCCCC1S(=O)(=O)Cc1ccc(Cl)c(Cl)c1 (stereo not given) | 53 | 
CCOC(=O)C1=CCCCC1S(=O)(=O)C(C)c1ccccc1 (stereo in doubt; 19b) |  | IC50 (RAW264.7 [1]; raw264.7): 1320 nM
CCOC(=O)C1=CCCCC1S(=O)(=O)Cc1ccccc1 (stereo not given) | 101 | 
CCOC(=O)C1=CCCCC1S(=O)(=O)Cc1ccccc1Cl (stereo in doubt; 10e) |  | IC50 (RAW264.7 [1]; raw264.7): 14 nM
